RAD52 inh = blocks human RAD52 DNA annealing; 360,000 tested, 0.46% active; AID 651710; P43351; recombinant RAD52 DNA annealing, FRET fluorescence; inhibition, % at 18.7 µM;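 active = every replicate showing at least 50% inhibition; inconclusive = mean inhibition at least 50% but not in every replicate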
Target sequence (P43351 whole entry, looked up): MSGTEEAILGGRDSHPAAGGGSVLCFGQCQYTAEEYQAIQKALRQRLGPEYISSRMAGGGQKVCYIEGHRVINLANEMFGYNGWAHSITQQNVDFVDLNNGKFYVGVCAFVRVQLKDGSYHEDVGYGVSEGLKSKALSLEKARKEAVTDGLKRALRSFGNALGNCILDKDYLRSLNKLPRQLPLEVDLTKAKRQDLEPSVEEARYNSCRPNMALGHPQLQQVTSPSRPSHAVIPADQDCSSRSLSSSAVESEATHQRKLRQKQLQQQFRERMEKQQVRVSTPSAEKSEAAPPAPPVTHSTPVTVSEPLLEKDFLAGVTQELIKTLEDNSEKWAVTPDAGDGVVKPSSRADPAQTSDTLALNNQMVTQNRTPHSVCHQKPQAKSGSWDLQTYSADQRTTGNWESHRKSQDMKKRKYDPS
Glyco luc inh = blocks N-linked glycosylation in D54 reporter cells; D54 ERlucT glycosylation luciferase reporter, 24 h; percent of 100 nM tunicamycin response; reporter increase, % at 12.5 µM; 360,000 tested, 0.23% active; AID 588692;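 active = mean luciferase reporter signal, scaled so untreated is 0 and the glycosylation-blocking control 100, at or above a set limit in every replicate; inconclusive = mean reaches the limit but not every replicate does; inactive = mean below the limit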;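 note: luciferase carries N-glycosylation sites so blocking glycosylation raises the light; 0% = median of neutral control wells and 100% = median of 100 nM tunicamycin wells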
RAD54 branch = blocks human RAD54 Holliday junction branch migration. Q92698. FAM/BHQ fluorescence. inhibition, % at 10.4 µM. 360,000 tested, 0.14% active. AID 602329;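 active = mean normalized replicate activity at least 40 and at least half of replicates scoring 40 or more; inconclusive = only one of the two criteria met; inactive = mean below 40 and under half of replicates reaching 40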;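 note: 0% = median of neutral control wells and 100% = median of positive control wells; inhibitors cause a drop in the FAM fluorescence signal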
FN deposit inh = fibronectin deposition inhibition; inhibition, % at 12.6 µM; AH1F fibroblasts, Alexa488-fibronectin deposition fluorescence, overnight; AID 743247; 350,000 tested, 0.086% active;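 active = mean inhibition across replicates of 30% or more, regardless of how many single replicates reach that level; inconclusive = mean under 30% yet at least half of replicates reach 30%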;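 note: positive control wells lacked labelled fibronectin entirely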
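Material: AH1F fibroblasts assembling fluorescent fibronectin matrix; amount: 10000 AH1F cells/well; medium: DMEM, 2% serum; reagent: Alexa488-fibronectin, 24 nM final in well; dosing: single compound dose, delivered by pin transfer; incubation: 1 h adhesion, overnight exposure; detection: fluorescence after three HBSS washes, excitation 485 nm, emission 525 nm; measure: fibronectin deposition inhibition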
CaV13 FRET inh = Disruptors of the CACNA1D IQ motif to Ca2+-dependent inactivation inhibitor domain association, primary screening, Förster resonance energy transfer in intact living …; HEK cells, CFP/YFP FRET ICDI-IQ, plate reader, 10 min; percent FRET-ratio fall versus neutral wells; inhibition, % at 12.3 µM; 340,000 tested, 0.098% active; AID 743397;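 active = mean replicate inhibition of at least 30% and at least 1% of replicates passing that level; inconclusive = only one of the two criteria is met; inactive = neither criterion is met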;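 note: 0% = median of the neutral control wells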
DNA binding = DNA binding artifact in Rad54 counter-screen; shares compounds with RAD54 branch; Acridine orange-DNA displacement, fluorescence polarization, 20 min; AC50, µM (titrated, usually from 35 µM), for the others: top-dose activity change, negative = DNA binding; 460 tested, 8% active; AID 651673;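 active = signal drop giving an AC50 within twice the top valid tested concentration of each sample, actives reach about 35 µM in these data; inactive = activity opposite to expected, plus the rest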;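 note: polarization loss reports compound binding to salmon sperm DNA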
RAD52 DNA ctr = binds DNA, flagging false RAD52 inhibitor hits; AC50, µM; AID 652128; shares compounds with RAD52 inh; Salmon sperm DNA/acridine orange FP displacement, DNA binding; 1,000 tested, 8% active;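 active = fitted half-maximal concentration for signal loss at or below twice the highest dose tested, in every separate run, actives reach about 64 µM in these data; inconclusive = runs disagree, or flat partial signal loss, or poor fit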
Numbers without * were called inactive; i = inactive; ? = inconclusive; nt = not tested or not shown. Rows were chosen to be rich in hits. Some 0.7% of all compounds tested hit in one or more screens of this group.

SMILES | RAD52 inh | Glyco luc inh | RAD54 branch | FN deposit inh | CaV13 FRET inh | DNA binding | RAD52 DNA ctr
c1ccc2c(c1)[nH]c1c(N3CCCC3)ncnc12 | nt | 7 | 40 | nt | 0 | nt | nt
Cc1cccc(CN2C(=O)/C(=C\c3ccc(C(=O)NCCCN4CCN(C)CC4)cc3)Oc3ccccc32)c1 | 30 | -7 | 9 | 7 | -16 | nt | nt
O=C(Nc1ccc(F)cc1)N[C@@H]1C=C[C@H](CC(=O)N2CCOCC2)O[C@H]1CO | 15 | nt | -2 | -3 | nt | nt | nt
O=C(O)C1CCCN1S(=O)(=O)c1cccc(S(=O)(=O)N2CCCC2C(=O)O)c1 (stereo not drawn) | -2 | 1 | -3 | -21 | -6 | nt | nt
C=C(C)CN(CC)c1nc(N)c2c(N)nc3c(c2c1C#N)CC(=O)N3C12CC3CC(CC(C3)C1)C2 | nt | nt | -2 | -11 | -6 | nt | nt
CCN(CC)CCNc1nc(SC)nc2sc3c(c12)CCN(C)C3 | 56* | -2 | 53* | 2 | -6 | 6% | i
Cc1cccn2c(=O)c3cc(C(=O)NC4CCCC4)c(=N)n(CCCN4CCOCC4)c3nc12 | 68* | 3 | 77* | 8 | 16 | 5% | i
NC(=O)CC(NC(=O)Cc1ccc(Br)cc1)c1ccc(NCc2ccc(F)cc2)c([N+](=O)[O-])c1 (stereo not drawn) | -16 | 4 | 2 | 17 | -5 | nt | nt
CCOC(=O)c1cnc2ccc(OCC)cc2c1NCCCN1CCOCC1 | 70* | 13 | 101* | -4 | -2 | -4% | i
CCS(=O)(=O)N[C@H]1CC[C@H](CC(=O)NCc2ccc(F)cc2)O[C@H]1CO | -6 | nt | -1 | 2 | nt | nt | nt
Cc1cccn2c(=O)c3cc(C(=O)NCCN4CCOCC4)c(=N)n(CCN4CCOCC4)c3nc12 | 69* | 5 | 51* | -3 | 13 | 3% | i
CN(C)CCNC(=O)c1cccc(-c2cnc3c(NC=O)cc(-c4cccs4)cn23)c1 | 68* | -5 | 63* | 2 | -5 | -17% | i
CC(=O)Nc1ccc2c(c1)C(=O)N(C)C[C@H](C)[C@H](CN(C)C(=O)NC(C)C)O2 | nt | nt | nt | 3 | nt | nt | nt
C[C@@H]1CN([C@@H](C)CO)C(=O)Cc2cc(NC(=O)CCCN(C)C)ccc2O[C@@H]1CN(C)Cc1ccc(Oc2ccccc2)cc1 | 39 | nt | nt | nt | nt | nt | nt
COc1ccc(OC)c(Nc2nc(NCCO)c3ccccc3n2)c1 | 88* | 15 | 94* | 2 | -3 | -9% | i
CCN(CC)CCN1CCN(c2cncc(-c3cccc(N)c3)n2)CC1 | 99* | 2 | 73* | -3 | -5 | -11% | i
COc1cccc(-c2cnc3c(NC(C)=O)cc(-c4cccc(C(=O)NCCN(C)C)c4)cn23)c1 | 100* | -4 | 78* | 1 | -6 | 0% | i
O=C(CN1CCCCC1)n1c2ccccc2c2ccccc21 | 61* | 13 | 100* | -25 | 18 | 2% | i
COc1ccc(CN(C)C[C@H]2Oc3ccc(NC(=O)Nc4ccccc4)cc3C(=O)N([C@@H](C)CO)C[C@@H]2C)cc1 | 13 | nt | 5 | nt | nt | nt | nt
Nc1nc(N)c2c(ccc3nccc32)[nH]1 | 77* | 13 | 62* | 4 | -16 | -14% | i
CNC[C@H]1OCCCC[C@@H](C)Oc2ccc(NC(=O)C3CCCCC3)cc2C(=O)N([C@H](C)CO)C[C@H]1C | -61 | nt | 8 | nt | nt | nt | nt
Nc1cc2ccncc2c2ccccc12 | 60* | -2 | 70* | 12 | -3 | -14% | i
C[C@H]1CN([C@@H](C)CO)C(=O)Cc2cc(NC(=O)CCC(F)(F)F)ccc2O[C@H]1CN(C)Cc1ccccc1 | 1 | nt | 0 | nt | nt | nt | nt
COc1ccc(-c2cc3nc(NCCCN(C)C)n(C)c(=O)c3s2)cc1OC | 84* | 1 | 69* | 8 | -4 | -6% | i
C[C@@H]1CN([C@@H](C)CO)C(=O)c2cc(C3=CCCCC3)cnc2O[C@@H]1CN(C)Cc1cccnc1 | 0 | nt | -7 | 0 | nt | nt | nt
SMILES | RAD52 inh | Glyco luc inh | RAD54 branch | FN deposit inh | CaV13 FRET inh | DNA binding | RAD52 DNA ctr
COc1ccc(NC(=O)N[C@H]2CC[C@@H](CCn3cc(-c4ccccc4)nn3)O[C@H]2CO)cc1 | -9 | nt | 3 | nt | nt | nt | nt
O=C(C[C@H]1C=C[C@@H](NC(=O)C2CC2)[C@@H](CO)O1)NCCCN1CCOCC1 | -8 | nt | -9 | nt | nt | nt | nt
CCN(CC)CCSc1nnc2c3cc(C)ccc3n(Cc3ccccc3)c2n1 | 35 | -6 | ? | -2 | -5 | 2% | nt
Cc1ccc(SCCc2cc[n+](CC(=O)c3ccccc3)cc2)cc1 | 54* | 4 | nt | nt | -7 | nt | i
Cc1ccc(-c2nc(C(=O)NCCCN(C)C)cc3c2[nH]c2ccccc23)cc1 | 93* | 46* | 105* | 9 | -3 | -12% | ?
O=S(=O)(c1ccc(F)cc1)N1CCCCN2[C@H](C1)[C@H](c1ccc(-c3ccccc3F)cc1)[C@@H]2CO | 13 | nt | 4 | nt | nt | nt | nt
O=C(Nc1ccc(O)cc1)c1ccccc1OCc1ccccc1 | -8 | 13 | 2 | -1 | 0 | nt | nt
CCN1CCN(c2cc(C)c3cc(NC(=S)N4CCCC(C)C4)ccc3n2)CC1 (stereo not drawn) | 52* | -7 | 63* | 9 | -8 | 1% | i
Cc1cc(-c2cc(NC=O)c3ncc(-c4cccc(C(=O)NCCN(C)C)c4)n3c2)cc(C)c1O | 92* | -2 | 62* | 7 | -5 | -4% | i
COc1ccc2c(c1)CCc1c(C(=O)NCc3ccc(Cl)cc3)noc1-2 | nt | 2 | nt | -5 | nt | nt | nt
C[C@H](NC(=O)C[C@@H]1C[C@@H]2c3cc(NC(=O)CC4CC4)ccc3O[C@@H]2[C@H](CO)O1)c1ccccc1 | -2 | nt | -3 | -10 | nt | nt | nt
CC(=O)c1cccc(Nc2cc(C)nc3ccccc23)c1 | 9 | 0 | 21 | -13 | 1 | nt | nt
CCN1CCN(C(=S)Nc2ccc3nc(N4CCN(C)CC4)cc(C)c3c2)CC1 | 89* | -2 | 56* | 17 | -5 | 0% | i
COc1ccc(OC)c2sc(N(CCN(C)C)C(=O)c3ccc4ccccc4c3)nc12 | 93* | -2 | 69* | 3 | -3 | 5% | i
CC(=O)Nc1cc(-c2cccc(C(=O)NCCN(C)C)c2)cn2c(-c3ccc(C(C)=O)cc3)cnc12 | 71* | -5 | 101* | -3 | -7 | -18% | i
COc1ccc(-c2cnc3c(NC(C)=O)cc(-c4cccc(C(=O)NCCN(C)C)c4)cn23)cc1OC | 101* | -8 | 76* | 5 | -5 | 1% | i
COc1ccc(OC)c(Nc2nc(NCCCN(C)C)nc(N)c2[N+](=O)[O-])c1 | 95* | 3 | 74* | 5 | -13 | -21% | i

Bioassay records deposited in PubChem by Broad Institute.
